Key:
ADCYAP1R1 = assay: PathHunter β-arrestin; assay type: cell-based; settings: 6 μM
Procedure, shortened: (§1)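 β-Arrestin recruitment assay: the enzyme acceptor is fused to β-arrestin and the ED fragment to the GPCR. Recruitment restores β-galactosidase, read by chemiluminescence. % activity = 100% × (test − vehicle)/(max control ligand − vehicle). % inhibition = 100% × (1 − (test − vehicle)/(EC80 control − vehicle)). An agonist hit needs >30% activity and RLU > baseline + 3×SD. An antagonist hit needs >35% inhibition and RLU < EC80 RLU − 3×SD.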

ADORA3 = assay: PathHunter β-arrestin; assay type: cell-based; settings: 6 μM
Procedure, shortened: as §1

ADRA1B = assay: PathHunter β-arrestin; assay type: cell-based; settings: agonist mode, 6 μM
Procedure, shortened: as §1

CCR3 = assay: PathHunter β-arrestin; assay type: cell-based; settings: 6 μM
Procedure, shortened: as §1

CCR6 = assay: PathHunter β-arrestin; assay type: cell-based; settings: antagonist mode, 6 μM
Procedure, shortened: (§2)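 Engineered cells express the receptor fused to one β-galactosidase fragment (ED) and β-arrestin fused to the complementing fragment (EA). Receptor activation recruits β-arrestin, which restores enzyme activity, and this is read by chemiluminescence (RLU). Agonist % activity is 100% × (test − vehicle)/(maximal control ligand − vehicle). Antagonist mode is challenged with an EC80 control agonist, and % inhibition is 100% × (1 − (test − vehicle)/(EC80 − vehicle)). Hits require >30% activity or >35% inhibition, plus a 3×SD RLU margin.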

CCR8 = assay: PathHunter β-arrestin; assay type: cell-based; settings: antagonist mode, 6 μM
Procedure, shortened: as §2

CHRM1 = assay: PathHunter β-arrestin; assay type: cell-based; settings: 6 μM
Procedure, shortened: as §2

CHRM5 = assay: PathHunter β-arrestin; assay type: cell-based; settings: 6 μM
Procedure, shortened: as §2

CNR2 = assay: PathHunter β-arrestin; assay type: cell-based; settings: 6 μM
Procedure, shortened: as §2

CXCR4 = assay: PathHunter β-arrestin; assay type: cell-based; settings: 6 μM
Procedure, shortened: as §2

CXCR5 = assay: PathHunter β-arrestin; assay type: cell-based; settings: 6 μM
Procedure, shortened: as §2

CXCR7 = assay: PathHunter β-arrestin; assay type: cell-based; settings: antagonist mode, 6 μM
Procedure, shortened: as §2

DRD4 = assay: PathHunter β-arrestin; assay type: cell-based; settings: 6 μM
Procedure, shortened: as §2

EDG5 = assay: PathHunter β-arrestin; assay type: cell-based; settings: 6 μM
Procedure, shortened: as §2

FFAR1 = assay: PathHunter β-arrestin; assay type: cell-based; settings: agonist mode, 6 μM
Procedure, shortened: as §2

FPRL1 = assay: PathHunter β-arrestin; assay type: cell-based; settings: antagonist mode, 6 μM
Procedure, shortened: as §2

GALR1 = assay: PathHunter β-arrestin; assay type: cell-based; settings: 6 μM
Procedure, shortened: as §2

GALR2 = assay: PathHunter β-arrestin; assay type: cell-based; settings: agonist mode, 6 μM
Procedure, shortened: as §2

GPR120 = assay: PathHunter β-arrestin; assay type: cell-based; settings: 6 μM
Procedure, shortened: (§3)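 Vendor-run (DiscoveRx) PathHunter enzyme fragment complementation. β-Arrestin carries the EA fragment and the receptor carries ED; recruitment restores β-gal activity, read by chemiluminescence (RLU). Agonist % activity = vehicle-subtracted RLU relative to max control ligand (gpcrMAX) or to vehicle (orphanMAX). Antagonist % inhibition = 100% × (1 − vehicle-subtracted sample RLU / vehicle-subtracted EC80 agonist control RLU).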

HCRTR2 = assay: PathHunter β-arrestin; assay type: cell-based; settings: antagonist mode, 6 μM
Procedure, shortened: as §3

MC3R = assay: PathHunter β-arrestin; assay type: cell-based; settings: 6 μM
Procedure, shortened: as §3

MC4R = assay: PathHunter β-arrestin; assay type: cell-based; settings: 6 μM
Procedure, shortened: as §3

NPSR1B = assay: PathHunter β-arrestin; assay type: cell-based; settings: agonist mode, 6 μM
Procedure, shortened: as §3

NPY1R = assay: PathHunter β-arrestin; assay type: cell-based; settings: antagonist mode, 6 μM
Procedure, shortened: as §3

OXER1 = assay: PathHunter β-arrestin; assay type: cell-based; settings: agonist mode, 6 μM
P2RY12 = assay: PathHunter β-arrestin; assay type: cell-based; settings: 6 μM
Procedure, shortened: (§4)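 β-Arrestin recruitment to GPCR read by β-galactosidase fragment complementation and chemiluminescence. Agonist: % = 100 × (test − vehicle)/(max control ligand − vehicle), hit at >30% and RLU > baseline + 3 SD. Antagonist, against EC80 agonist: % inhibition = 100 × (1 − (test − vehicle)/(EC80 − vehicle)), hit at >35% and RLU < EC80 − 3 SD.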

PPYR1 = assay: PathHunter β-arrestin; assay type: cell-based; settings: antagonist mode, 6 μM
PTGER4 = assay: PathHunter β-arrestin; assay type: cell-based; settings: 6 μM
Procedure, shortened: as §4

TACR1 = assay: PathHunter β-arrestin; assay type: cell-based; settings: 6 μM
Procedure, shortened: as §4

TACR2 = assay: PathHunter β-arrestin; assay type: cell-based; settings: agonist mode, 6 μM
VIPR2 = assay: PathHunter β-arrestin; assay type: cell-based; settings: 6 μM
Procedure, shortened: as §4

TLR5 = assay: western blot, JJ012 cells; assay type: cell-based, human; settings: vs untreated control, overnight incubation
TLR10 = assay: western blot, JJ012 cells; assay type: cell-based, human; settings: vs untreated control, overnight incubation
TICAM2 (TRAM) = assay: western blot, JJ012 cells; assay type: cell-based, human; settings: vs untreated control, overnight incubation
TLR1 = assay: RT2 qPCR primer assay, JJ012 cells; assay type: cell-based, human
Procedure, shortened: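 RNA was extracted, checked by spectrophotometry and reverse-transcribed. Custom RT2 SYBR-Green primer assays were run on three samples in technical triplicate. Ct was normalised to mean GAPDH/ACTB, ΔΔCt taken versus control, and fold change = 2^−ΔΔCt.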

Proline rich polypeptide 1 [PRP-1]
% Activity (ADCYAP1R1; agonist mode): 1% | % Inhibition (ADCYAP1R1; antagonist mode): −6% | % Activity (ADORA3; agonist mode): 1% | % Inhibition (ADORA3; antagonist mode): −3% | % Activity (ADRA1B): 1% | % Activity (CCR3; agonist mode): 2% | % Inhibition (CCR3; antagonist mode): −3% | % Inhibition (CCR6): 2% | % Inhibition (CCR8): −4% | % Activity (CHRM1; agonist mode): 1% | % Inhibition (CHRM1; antagonist mode): −12% | % Activity (CHRM5; agonist mode): 5% | % Inhibition (CHRM5; antagonist mode): −4% | % Activity (CNR2; agonist mode): −2% | % Inhibition (CNR2; antagonist mode): 5% | % Activity (CXCR4; agonist mode): 2% | % Inhibition (CXCR4; antagonist mode): 2% | % Activity (CXCR5; agonist mode): 1% | % Inhibition (CXCR5; antagonist mode): −8% | % Inhibition (CXCR7): −2% | % Activity (DRD4; agonist mode): 3% | % Inhibition (DRD4; antagonist mode): −2% | % Activity (EDG5; agonist mode): 1% | % Inhibition (EDG5; antagonist mode): −8% | % Activity (FFAR1): 3% | % Inhibition (FPRL1): −2% | % Activity (GALR1; agonist mode): 1% | % Inhibition (GALR1; antagonist mode): −4% | % Activity (GALR2): 1% | % Activity (GPR120; agonist mode): 1% | % Inhibition (GPR120; antagonist mode): −6% | % Inhibition (HCRTR2): −1% | % Activity (MC3R; agonist mode): 3% | % Inhibition (MC3R; antagonist mode): −6% | % Activity (MC4R; agonist mode): −1% | % Inhibition (MC4R; antagonist mode): −6% | % Activity (NPSR1B): 2% | % Inhibition (NPY1R): 4% | % Activity (OXER1): −2% | % Activity (P2RY12; agonist mode): 1% | % Inhibition (P2RY12; antagonist mode): 8% | % Inhibition (PPYR1): −4% | % Activity (PTGER4; agonist mode): 1% | % Inhibition (PTGER4; antagonist mode): 4% | % Activity (TACR1; agonist mode): 1% | % Inhibition (TACR1; antagonist mode): −2% | % Activity (TACR2): 1% | % Activity (VIPR2; agonist mode): 1% | % Inhibition (VIPR2; antagonist mode): −3% | protein expression (TLR5): PRP-1 did not have any effect | protein expression (TLR10): no indication of PRP-1 effect | protein expression (TICAM2 (TRAM)): upregulated in dose-dependent manner | gene expression (TLR1; 10 μg/ml PRP-1, heat map, average Ct, technical triplicates): well expressed | fold change (∆Ct) (TLR1; qRT-PCR): did not report significant fold change
